Entries after “also recorded” stand apart in the source; their conditions may differ.
Columns and labels:
DnaK-DnaJ [1] = molecular target: T1, DnaK-DnaJ (Escherichia coli, UniProt P0A6Y8); assay: High throughput ATPase assay of DnaK-DnaJ; type: biochemical; details: for inhibition of DnaK-DnaJ ATPase activity upon re-testing: repurchased (fresh) samples
[2] = molecular target: firefly luciferase [luciferase: P08659]; assay: ELISA
[3] = molecular target: DnaK binding to luciferase (Escherichia coli, UniProt P0A6Y8); assay: ELISA of DnaK binding to the model substrate firefly luciferase; details: 0.05 μM DnaK + 1 mM ATP
DnaK binding to luciferase, sequence (P0A6Y8 whole entry): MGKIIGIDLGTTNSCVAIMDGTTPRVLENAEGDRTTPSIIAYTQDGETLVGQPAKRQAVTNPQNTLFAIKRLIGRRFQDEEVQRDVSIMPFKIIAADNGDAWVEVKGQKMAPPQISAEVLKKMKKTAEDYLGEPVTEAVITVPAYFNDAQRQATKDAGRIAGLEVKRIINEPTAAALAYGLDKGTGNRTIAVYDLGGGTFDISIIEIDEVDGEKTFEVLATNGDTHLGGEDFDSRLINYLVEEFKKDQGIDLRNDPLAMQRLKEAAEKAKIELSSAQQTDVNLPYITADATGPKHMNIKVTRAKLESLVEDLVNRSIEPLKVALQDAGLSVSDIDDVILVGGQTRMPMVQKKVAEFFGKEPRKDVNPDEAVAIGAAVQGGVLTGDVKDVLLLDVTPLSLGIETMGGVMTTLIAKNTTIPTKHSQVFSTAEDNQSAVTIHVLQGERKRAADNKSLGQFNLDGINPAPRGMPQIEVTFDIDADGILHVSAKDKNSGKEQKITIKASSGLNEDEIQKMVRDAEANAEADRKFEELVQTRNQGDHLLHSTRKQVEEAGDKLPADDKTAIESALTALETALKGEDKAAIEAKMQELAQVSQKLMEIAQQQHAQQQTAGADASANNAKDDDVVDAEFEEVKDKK

DnaK-DnaJ [4] = molecular target: T1, DnaK-DnaJ; assay: DnaJ-mediated stimulation of ATP turnover by DnaK; type: biochemical; details: DnaK 0.6 μM
How it was run: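 E. coli DnaK (purified) at 0.6 µM with DnaJ titrated, in 100 mM Tris-HCl, 20 mM KCl, 6 mM MgCl2, 0.01% Triton X-100, pH 7.4. Reaction started with 7 mM ATP stock and run 3 h at 37 °C. Quinaldine red–molybdate reagent added for 2 min, quenched with sodium citrate, then 15 min at 37 °C. Absorbance read at 530 nm; triplicates.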

DnaK = DnaK (Escherichia coli, UniProt P0A6Y8); assay: Intrinsic ATPase activity of DnaK; type: biochemical; details: without DnaJ stimulation
DnaK, sequence (P0A6Y8 whole entry): as above

T1 sequence (P0A6Y8 whole entry): as above
Escherichia coli heat shock protein 70 (Hsp70/DnaK), sequence (P0A6Y8 whole entry): as above
firefly luciferase [luciferase: P08659], sequence (P08659 whole entry): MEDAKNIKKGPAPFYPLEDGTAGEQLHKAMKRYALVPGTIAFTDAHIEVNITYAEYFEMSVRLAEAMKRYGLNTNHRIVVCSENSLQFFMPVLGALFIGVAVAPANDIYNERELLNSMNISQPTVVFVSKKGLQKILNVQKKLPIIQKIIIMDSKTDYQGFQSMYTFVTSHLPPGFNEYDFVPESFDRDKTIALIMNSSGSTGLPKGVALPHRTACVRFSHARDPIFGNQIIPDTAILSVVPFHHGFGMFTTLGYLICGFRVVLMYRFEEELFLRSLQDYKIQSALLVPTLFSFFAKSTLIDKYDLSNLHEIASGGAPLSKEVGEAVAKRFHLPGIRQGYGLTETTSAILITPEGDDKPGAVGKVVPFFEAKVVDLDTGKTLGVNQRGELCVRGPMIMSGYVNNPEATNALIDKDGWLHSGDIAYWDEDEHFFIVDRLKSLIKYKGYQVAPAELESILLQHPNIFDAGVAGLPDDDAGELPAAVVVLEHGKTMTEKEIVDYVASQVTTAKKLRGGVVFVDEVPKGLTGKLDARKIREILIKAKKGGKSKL

In the case of Cc1cc(C(F)(F)F)c(C#N)c(SCC(=O)c2ccccc2)n1 [3a, 6-methyl-2-((2-oxo-2-phenylethyl)thio)-4-(trifluoromethyl)nicotinonitrile], the IC50 (DnaK-DnaJ [1]) is reported as over 500 µM.
CCOC(=O)c1c(N)n(-c2ccccc2)c2nc3ccccc3nc12 [2a, ethyl 2-amino-1-phenyl-1H-pyrrolo[2,3-b]quinoxaline-3-carboxylate] was tested, and the IC50 (DnaK-DnaJ [1]) was over 500 µM.
Work on “Escherichia coli heat shock protein 70 (Hsp70/DnaK) (from UniProt P0A6Y8 1-638) (natural protein)” yielded a Kd [2] of 0.26 µM.
O=C(O)c1ccc2c(c1)C1C=CCC1C(c1ccc(Cl)cc1)N2 (stereo not drawn) [1b, 4-(4-chlorophenyl)-3a,4,5,9b-tetrahydro-3H-cyclopenta[c]quinoline-8-carboxylic acid] was tested, and the “inhibition of DnaK-DnaJ ATPase activity upon re-testing” value (“inhibition” for short) (DnaK-DnaJ [1]) was “none of these compounds were inhibitors”.
With O=C(O)c1cccc2c1NC(c1ccc([N+](=O)[O-])cc1)C1CC=CC21 (stereo not drawn) [1a, 4-(4-nitrophenyl)-3a,4,5,9b-tetrahydro-3H-cyclopenta[c]quinoline-6-carboxylic acid] the “inhibition” value (DnaK-DnaJ [1]) was “none of these compounds were inhibitors”.
CCc1ccc(C2Nc3ccc(C(=O)O)cc3C3C=CCC32)cc1 (stereo not drawn) [1d, 4-(4-ethylphenyl)-3a,4,5,9b-tetrahydro-3H-cyclopenta[c]quinoline-8-carboxylic acid] was tested, and the “inhibition” value (DnaK-DnaJ [1]) was “none of these compounds were inhibitors”.
In the case of O=C(O)c1ccc2c(c1)C1C=CCC1C(c1cccc(C(F)(F)F)c1)N2 (stereo not drawn) [1c, 4-(3-(trifluoromethyl)phenyl)-3a,4,5,9b-tetrahydro-3H-cyclopenta[c]quinoline-8-carboxylic acid], the “inhibition” value (DnaK-DnaJ [1]) is reported as “none of these compounds were inhibitors”.
With CCCCCCn1c(N)c(C(=O)OCC)c2nc3ccccc3nc21 [2b, ethyl 2-amino-1-hexyl-1H-pyrrolo[2,3-b]quinoxaline-3-carboxylate] the IC50 (DnaK-DnaJ [1]) was over 500 µM.
COc1cc(C(=O)NS(=O)(=O)c2ccccc2C)ccc1Cc1cn(C)c2ccc(NC(=O)OC3CCCC3)cc12 [3c, cyclopentyl (3-(2-methoxy-4-((o-tolylsulfonyl)carbamoyl)benzyl)-1-methyl-1H-indol-5-yl) carbamate] was tested, and the IC50 (DnaK-DnaJ [1]) was 37 ± 1 µM, the “effect on apparent affinity of DnaK for luciferase” value [3] was “significantly improved the apparent affinity; also recorded: significantly enhanced this interaction” and the “K0.5 of DnaJ” value (DnaK-DnaJ [4]; in presence of 25 μM compound) was 0.18 ± 0.01 µM. The “K0.5 of DnaJ” value (DnaK-DnaJ [4]; in presence of 50 μM compound) was 0.96 ± 0.16 µM, the “K0.5 of DnaJ” value (DnaK-DnaJ [4]; in presence of 100 μM compound) was “greater than 2 μM” and the “effect on the intrinsic ATPase activity of DnaK” value (DnaK) was “little effect on the intrinsic ATPase activity”.
In the case of CCOC(=O)c1c(N)sc2c1CCN(C(C)=O)C2 [3b, ethyl 6-acetyl-2-amino-4,5,6,7-tetrahydrothieno[2,3-c]pyridine-3-carboxylate], the IC50 (DnaK-DnaJ [1]) is reported as over 500 µM.
